The nature of experiment [1]: Inhibition of M phase starfish oocytes CDK1/cyclin B using [gamma-33P]-ATP after 30 mins by scintillation counting. Further details: species or system Asteroidea. The method, boiled down:
(§1)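 Native starfish M-phase CDK1/cyclin B or human recombinant CDK2 or CDK5/p25 was incubated with histone H1 (1 mg/mL) and [γ-33P]ATP in buffer D (10 mM MgCl2, 1 mM EGTA, 1 mM DTT, 25 mM Tris/HCl, heparin) at 30 °C for 30 min. BSA was added except for CDK2. Reactions were spotted on P81 paper, washed in 1% phosphoric acid and counted by scintillation. Activity is expressed as % of the no-inhibitor control with blanks subtracted. IC50 was taken from dose-response curves.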

Experiment [2] has as its target Dual specificity protein kinase CLK4 (Mus musculus, UniProt O35493). In words: Inhibition of mouse recombinant CLK4 expressed in Escherichia coli using GRSRSRSRSRSR as substrate.
The target in experiment [3] is Glycogen synthase kinase-3 (Sus scrofa, UniProt B2LUN4+I6LNT8). The experiment in a line: Inhibition of porcine brain GSK-3alpha/beta using YRRAAVPPSPSLSRHSSPHQSpEDEEE as substrate. The method, boiled down:
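Reaction harvested onto P81 paper, washed in 1% phosphoric acid, and scintillation-counted. Blanks subtracted; activity as % of the no-inhibitor activity, with DMSO controls. IC50 from dose-response curves.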

In experiment [4] the target is Dual specificity tyrosine-phosphorylation-regulated kinase 1B (Homo sapiens, UniProt Q9Y463).
Another experiment addresses CDK9/cyclin T1 (Homo sapiens, UniProt P50750). The experiment in a line: Inhibition of human recombinant CDK9/cyclin T using YSPTSPSYSPTSPSYSPTSPSKKKK as substrate. Type of experiment: protein-complex assay. The method, boiled down:
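CDK9/cyclin T was human recombinant, made in insect cells. It was run like the CDK1 radiometric assay: buffer D with [γ-33P]ATP, 30 min at 30 °C, CDK7/9 tide peptide substrate, P81 capture and scintillation counting. IC50 came from dose-response curves relative to a DMSO control.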

Experiment [5] has as its target Dual specificity tyrosine-phosphorylation-regulated kinase 1A (Homo sapiens, UniProt Q13627). In words: Inhibition of human recombinant DYRK1A expressed in Escherichia coli using GRSRSRSRSRSR as substrate.
Experiment [6] has as its target Dual specificity protein kinase CLK1 (Mus musculus, UniProt P22518). In words: Inhibition of mouse recombinant CLK1 expressed in Escherichia coli using GRSRSRSRSRSR as substrate. Put shortly:
(§2)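 Human DYRKs and mouse CLKs were expressed in E. coli as GST fusions and purified on glutathione-agarose. Each was assayed with RS peptide substrate and [γ-33P]ATP in buffer D at 30 °C for 30 min. Phosphorylation was read on P81 filters by scintillation. Activity is given as % of maximal after blank subtraction, and IC50 was derived from dose-response curves.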

Experiment [7] concerns the target T1, Dual specificity tyrosine-phosphorylation-regulated kinase 3 (Homo sapiens, UniProt O43781).
T1 sequence (O43781 whole entry): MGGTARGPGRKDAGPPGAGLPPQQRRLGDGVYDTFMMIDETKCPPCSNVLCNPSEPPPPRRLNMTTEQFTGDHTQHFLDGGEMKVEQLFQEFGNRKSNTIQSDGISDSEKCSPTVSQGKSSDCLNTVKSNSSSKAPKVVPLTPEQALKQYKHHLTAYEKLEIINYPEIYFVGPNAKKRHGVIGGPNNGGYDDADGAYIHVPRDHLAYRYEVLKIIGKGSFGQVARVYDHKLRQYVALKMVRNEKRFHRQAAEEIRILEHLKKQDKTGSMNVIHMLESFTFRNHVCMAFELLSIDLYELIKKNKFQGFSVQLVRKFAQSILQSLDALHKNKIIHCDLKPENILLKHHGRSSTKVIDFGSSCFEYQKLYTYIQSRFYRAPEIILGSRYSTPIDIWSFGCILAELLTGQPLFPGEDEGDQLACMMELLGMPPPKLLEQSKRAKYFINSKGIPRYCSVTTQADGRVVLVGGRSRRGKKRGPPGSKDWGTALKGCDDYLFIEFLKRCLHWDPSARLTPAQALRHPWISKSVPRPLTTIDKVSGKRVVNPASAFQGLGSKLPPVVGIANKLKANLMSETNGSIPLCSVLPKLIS
In words: Inhibition of human recombinant DYRK3 expressed in Escherichia coli using GRSRSRSRSRSR as substrate.

The target of experiment [8] is Dual specificity protein kinase CLK3 (Mus musculus, UniProt O35492). The experiment in a line: Inhibition of mouse recombinant CLK3 expressed in Escherichia coli using GRSRSRSRSRSR as substrate. The method, boiled down:
as §2

For another experiment, the target named is CDK2/Cyclin A2 (Homo sapiens, UniProt P24941). The experiment in a line: Inhibition of human recombinant CDK2/cyclin A using [gamma-33P]-ATP after 30 mins by scintillation counting. The experiment is classed as protein-complex assay. The method, boiled down:
as §1

Experiment [9] has as its target T2, Dual specificity tyrosine-phosphorylation-regulated kinase 2 (Homo sapiens, UniProt Q92630).
T2 sequence (Q92630 whole entry): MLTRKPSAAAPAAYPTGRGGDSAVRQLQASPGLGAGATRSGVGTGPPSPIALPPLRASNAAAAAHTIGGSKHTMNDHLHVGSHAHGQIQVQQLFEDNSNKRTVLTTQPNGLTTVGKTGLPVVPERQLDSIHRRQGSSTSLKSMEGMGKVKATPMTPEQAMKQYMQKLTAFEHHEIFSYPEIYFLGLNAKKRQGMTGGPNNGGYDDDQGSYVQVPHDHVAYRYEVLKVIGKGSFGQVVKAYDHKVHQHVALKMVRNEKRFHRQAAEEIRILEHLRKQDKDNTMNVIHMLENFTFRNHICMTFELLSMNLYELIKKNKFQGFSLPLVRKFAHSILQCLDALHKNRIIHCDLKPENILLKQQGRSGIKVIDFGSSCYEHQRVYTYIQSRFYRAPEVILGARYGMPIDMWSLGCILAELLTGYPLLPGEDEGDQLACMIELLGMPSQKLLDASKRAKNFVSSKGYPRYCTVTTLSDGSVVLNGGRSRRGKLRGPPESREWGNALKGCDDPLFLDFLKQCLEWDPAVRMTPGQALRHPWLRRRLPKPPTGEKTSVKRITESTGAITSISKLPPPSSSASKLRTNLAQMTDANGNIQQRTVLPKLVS
The experiment in a line: Inhibition of human recombinant DYRK2 expressed in Escherichia coli using GRSRSRSRSRSR as substrate.

Experiment [10] concerns the target Cyclin-dependent kinase 5/CDK5 activator 1 (Homo sapiens, UniProt Q00535). In words: Inhibition of human recombinant CDK5/p25 using [gamma-33P]-ATP after 30 mins by scintillation counting. Type of experiment: protein-complex assay.
For experiment [11], the target named is Dual specificity protein kinase CLK2 (Mus musculus, UniProt O35491). In words: Inhibition of mouse recombinant CLK2 expressed in Escherichia coli using GRSRSRSRSRSR as substrate. The method, boiled down:
as §2

Experiment [12] is described as follows: Inhibition of porcine brain CK1delta/epsilon using RRKHAAIGpSAYSITA as substrate. Also noted: species or system Sus scrofa. The method, boiled down:
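Native porcine brain CK1δ/ε was assayed with the CKS phosphopeptide substrate, [γ-33P]ATP and buffer D for 30 min at 30 °C. Product was captured on P81 paper and counted by scintillation. IC50 was calculated from dose-response curves, with activity as % of the no-inhibitor control.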

In experiment [13] the target is Dual specificity tyrosine-phosphorylation-regulated kinase 1A (Mus musculus) (UniProt Q61214). In words: Binding affinity to DYRK1A in mouse brain extracts by Western blot analysis. The experiment is classed as tissue-based. Put shortly: (§3)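 Mouse brains homogenized and sonicated in Mops pH 7.2 buffer with β-glycerophosphate, phosphatase and protease inhibitors, spun 15 min at 17,000×g at 4 °C. Extract (1 or 2 mg total protein) rotated 30 min at 4 °C with ligand-linker coupled via amine to CNBr-activated Sepharose. Beads washed 4×, boiled 3 min in LDS/DTT, then 10% Bis-Tris SDS-PAGE and immunoblot with specific antibodies and ECL.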

The species named for a further experiment is Mus musculus. The experiment in a line: Binding affinity to GSK3 in mouse brain extracts by Western blot analysis. Type of experiment: tissue-based. The method, boiled down: as §3
For orientation: In western blotting, separated proteins are transferred to a membrane and probed.

Molecules are shown by their SMILES. The source made the active and inactive calls. The rule behind the calls is not given here.

The values that follow come from ChEMBL document CHEMBL3091319, “Chemical synthesis and biological validation of immobilized protein kinase inhibitory Leucettines” (Eur J Med Chem, 2013).

Sequence of Dual specificity protein kinase CLK1 (P22518 whole entry, the tested form may be a part): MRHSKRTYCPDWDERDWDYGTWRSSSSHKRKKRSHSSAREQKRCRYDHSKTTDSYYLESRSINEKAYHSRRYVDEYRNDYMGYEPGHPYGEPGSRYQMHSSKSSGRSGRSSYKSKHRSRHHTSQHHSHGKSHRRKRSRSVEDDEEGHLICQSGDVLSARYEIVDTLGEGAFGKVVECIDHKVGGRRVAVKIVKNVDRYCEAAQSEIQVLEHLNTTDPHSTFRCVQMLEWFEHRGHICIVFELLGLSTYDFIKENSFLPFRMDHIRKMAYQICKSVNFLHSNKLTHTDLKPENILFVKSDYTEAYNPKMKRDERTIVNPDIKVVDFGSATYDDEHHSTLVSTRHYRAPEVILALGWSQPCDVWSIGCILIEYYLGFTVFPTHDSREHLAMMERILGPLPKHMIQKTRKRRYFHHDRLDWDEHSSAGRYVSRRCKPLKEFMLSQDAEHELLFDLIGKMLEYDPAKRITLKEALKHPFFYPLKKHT
Sequence of Dual specificity tyrosine-phosphorylation-regulated kinase 1B (Q9Y463 whole entry): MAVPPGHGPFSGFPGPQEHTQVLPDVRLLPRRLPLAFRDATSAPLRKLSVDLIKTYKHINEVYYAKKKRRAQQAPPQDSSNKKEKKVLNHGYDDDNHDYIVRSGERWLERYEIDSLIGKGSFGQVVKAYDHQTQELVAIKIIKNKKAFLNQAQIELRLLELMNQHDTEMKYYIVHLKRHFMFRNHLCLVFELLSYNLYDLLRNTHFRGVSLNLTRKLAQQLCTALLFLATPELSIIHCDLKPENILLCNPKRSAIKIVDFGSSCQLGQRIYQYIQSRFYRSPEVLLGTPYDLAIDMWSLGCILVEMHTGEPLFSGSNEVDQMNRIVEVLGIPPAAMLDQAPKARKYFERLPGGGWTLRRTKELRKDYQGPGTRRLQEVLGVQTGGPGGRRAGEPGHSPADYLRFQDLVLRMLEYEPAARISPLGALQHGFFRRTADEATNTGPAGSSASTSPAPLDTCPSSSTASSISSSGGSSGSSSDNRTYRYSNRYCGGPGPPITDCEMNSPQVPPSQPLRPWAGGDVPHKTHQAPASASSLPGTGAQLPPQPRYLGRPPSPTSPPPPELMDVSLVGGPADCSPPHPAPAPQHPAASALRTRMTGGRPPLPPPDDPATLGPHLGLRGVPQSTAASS
Sequence of Dual specificity protein kinase CLK2 (O35491 whole entry): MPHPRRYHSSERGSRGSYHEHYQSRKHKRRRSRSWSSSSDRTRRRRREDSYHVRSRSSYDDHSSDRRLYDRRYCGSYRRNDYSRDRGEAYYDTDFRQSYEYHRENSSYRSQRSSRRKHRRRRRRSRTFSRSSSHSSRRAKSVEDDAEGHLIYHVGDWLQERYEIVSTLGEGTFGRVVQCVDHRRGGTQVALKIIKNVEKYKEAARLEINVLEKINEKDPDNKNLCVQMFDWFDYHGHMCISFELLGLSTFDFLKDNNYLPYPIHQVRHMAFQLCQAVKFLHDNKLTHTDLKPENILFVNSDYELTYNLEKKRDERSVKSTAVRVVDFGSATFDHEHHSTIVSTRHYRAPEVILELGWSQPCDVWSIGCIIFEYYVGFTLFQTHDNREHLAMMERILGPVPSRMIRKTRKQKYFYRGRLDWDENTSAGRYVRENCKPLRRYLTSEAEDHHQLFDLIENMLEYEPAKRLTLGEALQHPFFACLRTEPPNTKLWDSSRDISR
Sequence of CDK9/cyclin T1 (O60563 whole entry): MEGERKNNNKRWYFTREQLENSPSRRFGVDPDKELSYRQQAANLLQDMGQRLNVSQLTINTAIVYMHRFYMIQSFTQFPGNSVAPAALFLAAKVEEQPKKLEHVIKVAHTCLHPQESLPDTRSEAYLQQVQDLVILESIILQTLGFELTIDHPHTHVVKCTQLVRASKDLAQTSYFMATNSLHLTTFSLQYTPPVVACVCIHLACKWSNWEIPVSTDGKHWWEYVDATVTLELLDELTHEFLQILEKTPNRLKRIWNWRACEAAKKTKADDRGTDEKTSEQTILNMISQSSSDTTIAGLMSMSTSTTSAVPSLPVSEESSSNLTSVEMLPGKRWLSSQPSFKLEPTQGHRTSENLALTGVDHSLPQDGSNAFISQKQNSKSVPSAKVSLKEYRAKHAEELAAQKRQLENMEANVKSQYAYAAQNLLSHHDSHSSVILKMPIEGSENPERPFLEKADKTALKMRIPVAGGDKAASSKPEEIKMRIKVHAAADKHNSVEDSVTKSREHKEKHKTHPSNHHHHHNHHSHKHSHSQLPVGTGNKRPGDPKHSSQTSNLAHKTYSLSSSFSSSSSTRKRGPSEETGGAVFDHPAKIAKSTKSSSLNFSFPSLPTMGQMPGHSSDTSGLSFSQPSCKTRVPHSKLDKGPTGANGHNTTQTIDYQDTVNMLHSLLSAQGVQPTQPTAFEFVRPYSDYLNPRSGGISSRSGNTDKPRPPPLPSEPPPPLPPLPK
Sequence of CDK9/cyclin T1 (P50750 whole entry): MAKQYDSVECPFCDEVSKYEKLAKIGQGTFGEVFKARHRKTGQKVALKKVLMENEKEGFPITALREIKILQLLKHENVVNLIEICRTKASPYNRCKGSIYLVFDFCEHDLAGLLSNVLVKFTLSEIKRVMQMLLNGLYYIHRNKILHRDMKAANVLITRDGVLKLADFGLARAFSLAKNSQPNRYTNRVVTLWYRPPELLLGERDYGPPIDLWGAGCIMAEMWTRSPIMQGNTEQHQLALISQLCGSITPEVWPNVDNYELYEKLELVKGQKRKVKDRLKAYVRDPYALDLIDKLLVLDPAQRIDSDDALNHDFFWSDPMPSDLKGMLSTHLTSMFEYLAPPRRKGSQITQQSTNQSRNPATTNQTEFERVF
Sequence of Dual specificity protein kinase CLK3 (O35492 whole entry): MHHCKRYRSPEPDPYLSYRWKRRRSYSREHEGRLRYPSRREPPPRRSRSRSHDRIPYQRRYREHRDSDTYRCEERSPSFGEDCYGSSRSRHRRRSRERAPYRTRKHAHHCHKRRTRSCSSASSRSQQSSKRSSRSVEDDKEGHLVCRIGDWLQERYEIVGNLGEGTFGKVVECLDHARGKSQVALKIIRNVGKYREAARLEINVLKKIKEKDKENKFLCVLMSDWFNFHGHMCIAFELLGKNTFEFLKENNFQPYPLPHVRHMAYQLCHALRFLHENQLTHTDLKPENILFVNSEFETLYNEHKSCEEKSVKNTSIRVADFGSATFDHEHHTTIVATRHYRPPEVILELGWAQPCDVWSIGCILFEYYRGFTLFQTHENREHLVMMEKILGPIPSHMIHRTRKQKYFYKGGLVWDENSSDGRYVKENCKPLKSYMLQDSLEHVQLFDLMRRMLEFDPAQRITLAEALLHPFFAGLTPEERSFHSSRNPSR
Sequence of Cyclin-dependent kinase 5/CDK5 activator 1 (Q00535 whole entry): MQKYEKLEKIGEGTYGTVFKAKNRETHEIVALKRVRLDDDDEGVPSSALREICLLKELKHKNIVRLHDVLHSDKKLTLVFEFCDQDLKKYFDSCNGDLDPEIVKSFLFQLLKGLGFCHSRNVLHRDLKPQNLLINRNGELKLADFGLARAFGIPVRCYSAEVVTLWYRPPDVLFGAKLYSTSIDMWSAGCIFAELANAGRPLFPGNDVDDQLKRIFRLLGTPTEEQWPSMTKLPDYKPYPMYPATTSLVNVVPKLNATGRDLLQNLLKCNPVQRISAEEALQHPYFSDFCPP
Sequence of Cyclin-dependent kinase 5/CDK5 activator 1 (Q15078 whole entry, further chain): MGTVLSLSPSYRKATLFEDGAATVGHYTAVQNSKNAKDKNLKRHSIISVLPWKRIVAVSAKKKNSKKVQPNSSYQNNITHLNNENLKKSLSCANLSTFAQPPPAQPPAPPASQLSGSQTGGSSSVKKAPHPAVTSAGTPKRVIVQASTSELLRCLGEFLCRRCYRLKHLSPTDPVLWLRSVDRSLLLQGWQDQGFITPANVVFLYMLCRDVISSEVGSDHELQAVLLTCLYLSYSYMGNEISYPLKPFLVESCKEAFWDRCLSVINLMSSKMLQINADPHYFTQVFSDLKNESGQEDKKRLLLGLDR
Sequence of Dual specificity protein kinase CLK4 (O35493 whole entry): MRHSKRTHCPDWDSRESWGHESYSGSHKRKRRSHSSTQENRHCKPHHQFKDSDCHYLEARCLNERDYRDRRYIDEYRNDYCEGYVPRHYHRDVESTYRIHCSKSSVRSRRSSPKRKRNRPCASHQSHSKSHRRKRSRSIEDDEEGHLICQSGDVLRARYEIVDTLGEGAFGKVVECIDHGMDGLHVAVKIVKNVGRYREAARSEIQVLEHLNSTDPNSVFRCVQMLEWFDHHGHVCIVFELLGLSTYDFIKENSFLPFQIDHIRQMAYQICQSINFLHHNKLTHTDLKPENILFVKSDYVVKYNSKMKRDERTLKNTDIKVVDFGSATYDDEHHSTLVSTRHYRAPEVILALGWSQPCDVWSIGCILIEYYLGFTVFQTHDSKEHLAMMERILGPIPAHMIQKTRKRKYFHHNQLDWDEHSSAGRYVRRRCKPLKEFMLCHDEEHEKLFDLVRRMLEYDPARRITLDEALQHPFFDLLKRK

As to `NCCOCCOCCO`, the IC50 (in experiment [1]; in experiment [2]; in experiment [3]; in experiment [4]; at CDK9/cyclin T1; in experiment [5]) was more than 10 µM in each case. In addition, the half-inhibitory concentration (IC50) (in [6]; in [7]; in [8]; at CDK2/Cyclin A2; in experiment [9]; in [10]) was more than 10 µM throughout. The IC50 in experiment [11] and in [12] was more than 10 µM throughout.

For `O=C1NC(Nc2ccccc2)=N/C1=C\c1ccccc1`, the IC50 (as a rule, the concentration that inhibits the measured activity by half) in experiment [1] was more than 10 µM; in [2], more than 10 µM; in experiment [3], more than 100 µM; in [4], more than 10 µM; on CDK9/cyclin T1, more than 10 µM; in [5], more than 100 µM. In addition, the IC50 (in experiment [6]; in experiment [7]; in experiment [8]; on CDK2/Cyclin A2; in experiment [9]; in experiment [10]) was more than 10 µM in each case. For the same compound, the IC50 in [11] and in [12] was more than 10 µM in each case.

Turning to `NCCOCCOCCOCCOc1ccc(NC2=N/C(=C\c3ccc4c(c3)OCO4)C(=O)N2)cc1`, the IC50 in experiment [1] was more than 10 µM; in experiment [2], 0.061 µM; in experiment [3], 0.2 µM; in experiment [4] it was 0.072 µM; on CDK9/cyclin T1, 3.7 µM; in experiment [5] it was 0.028 µM. The IC50 in [6] was 0.061 µM; in [7], 0.18 µM; in experiment [8], 0.55 µM; at CDK2/Cyclin A2, more than 10 µM; in experiment [9], 0.13 µM; in experiment [10], more than 10 µM. The figures for the IC50 in experiment [11] and in experiment [12] were 0.21 µM and more than 10 µM, respectively. Besides, the result (in [13]; in the experiment filed under Mus musculus) was Active.

Take `NCCOCCOCCOc1ccc(NC2=N/C(=C\c3ccccc3)C(=O)N2)cc1`: the IC50 is more than 10 µM in experiment [1]; more than 10 µM in [2]; 40 µM in [3]; more than 10 µM in [4]; more than 10 µM at CDK9/cyclin T1; 8.5 µM in [5]. In addition, the IC50 (in experiment [6]; in [7]; in experiment [8]; at CDK2/Cyclin A2; in experiment [9]; in [10]) was more than 10 µM each time. Also, the IC50 in experiment [11] and in experiment [12] was more than 10 µM each time. Further, the outcome (in experiment [13]; in the experiment filed under Mus musculus) was Active.

Consider `NCCOCCOCCOc1ccc(NC2=N/C(=C\c3ccc4c(c3)OCO4)C(=O)N2)cc1`, for which the IC50 in experiment [1] was more than 10 µM; in experiment [2], 0.081 µM; in [3], 0.27 µM; in experiment [4], 0.11 µM; on CDK9/cyclin T1, 7.4 µM; in experiment [5] it was 0.05 µM. Also, the IC50 in experiment [6] is 0.075 µM; in experiment [7], 0.2 µM; in experiment [8], 0.81 µM; on CDK2/Cyclin A2 it was more than 10 µM; in experiment [9] it was 0.15 µM; in [10] it was more than 10 µM. Moreover, the figures for the IC50 in [11] and in experiment [12] were 0.28 µM and more than 10 µM, respectively. For the same compound, the outcome (in [13]; in the experiment listed under Mus musculus) was Active.

For the compound `O=C1NC(Nc2ccccc2)=N/C1=C\c1ccc2c(c1)OCO2`, the IC50 is more than 10 µM in experiment [1]; 0.73 µM in experiment [3]; more than 10 µM on CDK9/cyclin T1; 0.035 µM in [6]; 3 µM in experiment [8]; more than 10 µM on CDK2/Cyclin A2. Also, the IC50 in experiment [11] is 0.32 µM; in experiment [12], more than 10 µM.
